Measured values published in ChEMBL document CHEMBL3259629, “Discovery and optimization of piperidyl-1,2,3-triazole ureas as potent, selective, and in vivo-active inhibitors of α/β-hydrolase domain containing 6 (ABHD6)” (J Med Chem, 2013).
Calls of active or inactive are those of the source.

Assays:
[1] = molecular target: T1, 85/88 kDa calcium-independent phospholipase A2 (Mus musculus) (UniProt P97819); conditions: Neuro2a, 3 nM
T1 sequence (whole entry): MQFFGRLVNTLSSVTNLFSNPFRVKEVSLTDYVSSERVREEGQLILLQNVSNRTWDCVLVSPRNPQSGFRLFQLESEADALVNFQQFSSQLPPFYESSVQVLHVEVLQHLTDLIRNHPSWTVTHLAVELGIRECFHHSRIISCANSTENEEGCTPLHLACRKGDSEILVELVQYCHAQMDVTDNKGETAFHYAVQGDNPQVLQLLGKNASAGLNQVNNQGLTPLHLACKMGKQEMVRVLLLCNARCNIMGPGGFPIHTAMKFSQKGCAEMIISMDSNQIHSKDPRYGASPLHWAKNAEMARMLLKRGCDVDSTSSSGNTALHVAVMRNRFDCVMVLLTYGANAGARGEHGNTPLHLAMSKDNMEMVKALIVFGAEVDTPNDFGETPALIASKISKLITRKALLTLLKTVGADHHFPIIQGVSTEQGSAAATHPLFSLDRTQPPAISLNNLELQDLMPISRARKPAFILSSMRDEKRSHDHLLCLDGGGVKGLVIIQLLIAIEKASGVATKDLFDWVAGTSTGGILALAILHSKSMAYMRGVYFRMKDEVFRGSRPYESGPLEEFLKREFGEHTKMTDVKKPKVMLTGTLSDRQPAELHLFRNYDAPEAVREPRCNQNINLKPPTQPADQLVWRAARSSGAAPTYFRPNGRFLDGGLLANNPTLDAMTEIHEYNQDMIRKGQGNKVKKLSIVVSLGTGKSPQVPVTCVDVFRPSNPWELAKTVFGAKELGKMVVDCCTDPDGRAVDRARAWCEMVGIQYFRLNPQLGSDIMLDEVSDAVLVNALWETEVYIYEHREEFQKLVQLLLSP

[2] = molecular target: T2, Protein ABHD13 (Mus musculus) (UniProt Q80UX8); conditions: Neuro2a, 3 nM
T2 sequence (whole entry): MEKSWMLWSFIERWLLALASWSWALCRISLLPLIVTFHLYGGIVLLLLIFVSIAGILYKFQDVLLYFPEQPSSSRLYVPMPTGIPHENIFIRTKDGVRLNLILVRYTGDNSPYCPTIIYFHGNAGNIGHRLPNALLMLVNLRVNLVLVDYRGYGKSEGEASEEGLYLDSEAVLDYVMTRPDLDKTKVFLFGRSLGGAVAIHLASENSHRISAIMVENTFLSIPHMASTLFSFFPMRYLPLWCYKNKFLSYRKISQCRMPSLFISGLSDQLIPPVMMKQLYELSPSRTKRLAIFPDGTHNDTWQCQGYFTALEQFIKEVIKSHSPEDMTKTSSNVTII

Mus musculus = test: In vivo inhibition of ABHD6 in C57Bl/6 mouse liver at 20 mg/kg, ip after 4 hrs by FP-rhodamine/HT-10-labelled gel-based competitive assay; format: functional, organism-based; set-up: dose 20 mg/kg
Summary of the method: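 C57Bl/6 mice dosed i.p. at 1–40 mg kg⁻¹ in 18:1:1 saline/ethanol/PEG40, 10 μL g⁻¹, for 4 hr, then killed. Brain and liver membrane proteomes labelled with FP-rhodamine or HT-01 (1 μM, 30 min, 37 °C) and resolved by SDS-PAGE with in-gel fluorescence scanning.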

[3] = molecular target: T3, sn-1-specific diacylglycerol lipase ABHD11 (Mus musculus) (UniProt Q8K4F5); conditions: Neuro2a, 3 nM
T3 sequence (whole entry): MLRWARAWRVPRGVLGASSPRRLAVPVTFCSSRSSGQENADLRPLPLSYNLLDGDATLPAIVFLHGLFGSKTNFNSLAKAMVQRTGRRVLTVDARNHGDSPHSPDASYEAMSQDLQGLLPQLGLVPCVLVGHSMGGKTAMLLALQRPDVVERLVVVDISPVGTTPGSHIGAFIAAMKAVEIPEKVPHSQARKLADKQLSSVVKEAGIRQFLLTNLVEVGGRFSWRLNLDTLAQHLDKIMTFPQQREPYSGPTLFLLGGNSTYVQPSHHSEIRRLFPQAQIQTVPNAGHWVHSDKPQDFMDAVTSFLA

[4] = molecular target: T4, Serine beta-lactamase-like protein LACTB, mitochondrial (Mus musculus) (UniProt Q9EP89); conditions: Neuro2a, 3 nM
T4 sequence (whole entry): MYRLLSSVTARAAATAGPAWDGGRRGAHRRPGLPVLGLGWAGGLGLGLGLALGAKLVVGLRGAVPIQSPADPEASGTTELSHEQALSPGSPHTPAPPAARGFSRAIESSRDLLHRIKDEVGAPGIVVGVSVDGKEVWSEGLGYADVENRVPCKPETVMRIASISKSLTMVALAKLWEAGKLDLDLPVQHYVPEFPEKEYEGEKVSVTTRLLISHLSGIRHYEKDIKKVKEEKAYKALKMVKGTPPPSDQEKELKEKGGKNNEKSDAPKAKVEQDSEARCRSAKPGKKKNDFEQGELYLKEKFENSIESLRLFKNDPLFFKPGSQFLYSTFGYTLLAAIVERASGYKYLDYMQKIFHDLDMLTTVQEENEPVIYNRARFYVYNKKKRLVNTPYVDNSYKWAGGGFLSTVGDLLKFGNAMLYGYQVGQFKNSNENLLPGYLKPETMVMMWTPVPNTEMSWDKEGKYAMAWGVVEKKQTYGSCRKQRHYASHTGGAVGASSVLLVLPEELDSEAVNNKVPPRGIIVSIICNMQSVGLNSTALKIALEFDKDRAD

[5] = molecular target: T5, Lysosomal Pro-X carboxypeptidase (Mus musculus) (UniProt Q7TMR0); conditions: Neuro2a, 3 nM
T5 sequence (whole entry): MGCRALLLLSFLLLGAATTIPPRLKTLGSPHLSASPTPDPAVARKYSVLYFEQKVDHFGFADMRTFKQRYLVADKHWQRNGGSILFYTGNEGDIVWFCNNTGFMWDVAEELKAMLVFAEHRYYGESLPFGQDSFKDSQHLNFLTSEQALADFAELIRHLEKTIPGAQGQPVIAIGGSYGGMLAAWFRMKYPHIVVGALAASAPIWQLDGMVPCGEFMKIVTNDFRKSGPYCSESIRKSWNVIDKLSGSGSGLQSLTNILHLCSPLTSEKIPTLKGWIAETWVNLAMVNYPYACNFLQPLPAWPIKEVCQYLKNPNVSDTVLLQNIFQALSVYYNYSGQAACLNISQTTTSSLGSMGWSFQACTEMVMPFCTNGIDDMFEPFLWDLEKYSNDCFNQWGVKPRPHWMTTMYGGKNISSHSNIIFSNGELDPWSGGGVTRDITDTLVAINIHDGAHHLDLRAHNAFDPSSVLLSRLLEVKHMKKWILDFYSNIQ

Measured: inhibition

O=C(O)c1cccc(-c2ccc(-c3cn(C(=O)N4CCCCC4Cc4ccccc4)nn3)cc2)c1 (racemic)
active: Mus musculus
< 50%: all other assays above

O=C(N1CCCCC1c1ccccc1)n1cc(-c2ccc(-c3cccc(CO)c3)cc2)nn1 (racemic)
active: Mus musculus
< 50%: all other assays above

O=C(c1cccc(-c2ccc(-c3cn(C(=O)N4CCCCC4c4ccccc4)nn3)cc2)c1)N1CCCCC1 (racemic)
active: Mus musculus
< 50%: all other assays above
